For data set [1], the system named is Trypanosoma brucei. Briefly: In vitro antiparasitic activity against Trypanosoma brucei was tested by sigmoidal regression analysis. The data set is classed as functional. As to conditions: read-out: ED50 (the source's name). In outline: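 T. b. brucei S427 bloodstream trypomastigotes at 2 × 10⁵/mL in HMI-18 medium, in triplicate, with a 3-fold dilution series starting at 30 µM. Incubated 3 days at 37 °C in 5% CO₂. Pentamidine served as positive control. Viability read by tetrazolium colorimetric assay on day 3. ED50 by sigmoidal regression.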

The target of a further data set is Trypanothione reductase (Trypanosoma cruzi, UniProt P28593). Briefly: Inhibitory activity against Trypanosoma cruzi trypanothione disulfide reductase, assay in presence of 57 uM T(S)2. In outline:
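Assay contained 250 µM NADPH, 57 µM T(S)₂, inhibitor at 0.3–50 µM and 1% DMSO final. Started with enzyme; NADPH loss followed at 340 nm. IC50 in duplicate.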

Data set [2] can be described thus: Compound dose toxic against macrophages of Trypanosoma cruzi. The data set is classed as ADME. The method in brief: (§1)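 Starch-induced peritoneal macrophages from female CD1 mice, 4 × 10⁵/mL in RPMI-1640, infected 5:1 with T. cruzi Y-strain trypomastigotes from MDCK overlay. Drug in 3-fold dilution series, quadruplicate, 3 days. Slides methanol-fixed and Giemsa-stained.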

Data set [3] can be described thus: Compound dose toxic against mouse peritoneal macrophages infected with Leishmania donovani. The data set is classed as ADME. In outline: (§2)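 Starch-induced peritoneal macrophages from female CD1 mice, 4 × 10⁵/mL in RPMI-1640, infected with L. donovani (MHOM/ET/67/L82) amastigotes from hamster spleen. Drug in 3-fold dilution series, quadruplicate, 5 days. Giemsa-stained slides.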

The subject of the next data set is Trypanosoma cruzi. Briefly: In vitro antiparasitic activity against Trypanosoma cruzi was tested by sigmoidal regression analysis. Type of data set: functional. The conditions noted are these: read-out: ED50 (the source's name). The method in brief:
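Mouse peritoneal macrophages (female CD1, starch-elicited, harvested 24 h) infected with L. donovani amastigotes (strain MHOM/ET/67/L82, hamster spleen) or T. cruzi Y-strain trypomastigotes (5:1, from MDCK overlay). Infected cells exposed to a 3-fold dilution series in quadruplicate for 5 days (L. donovani) or 3 days (T. cruzi). Giemsa-stained slides scored for % macrophages cleared of amastigotes versus untreated cultures. ED50 by sigmoidal regression.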

The test system of data set [4] is Trypanosoma brucei. The data set can be described thus: In vitro antiparasitic activity against Trypanosoma brucei was tested by sigmoidal regression analysis. As to conditions: read-out: ED50 (the source's name).
Data set [5] in a line: Compound dose toxic against macrophages of Trypanosoma cruzi (100 % inhibition). Type of data set: ADME. The method in brief: as §1
The nature of data set [6]: Compound dose toxic against mouse peritoneal macrophages infected with Leishmania donovani (100 % inhibition). Type of data set: ADME. In outline: as §2
A short description of data set [7]: Compound dose toxic against mouse peritoneal macrophages infected with Leishmania donovani (100% inhibition). The data set is classed as ADME. In outline:
as §2

Data set [8] can be described thus: Compound dose toxic against macrophages of Trypanosoma cruzi (100% inhibition). The data set is classed as ADME. The method in brief:
as §1

pEC50, pIC50: −log10 of the molar value.

This passage reports EC50, IC50 and Toxic dose results from ChEMBL document CHEMBL1134791, “2- and 3-substituted 1,4-naphthoquinone derivatives as subversive substrates of trypanothione reductase and lipoamide dehydrogenase from Trypanosoma cruzi: synthesis and correlation between redox cycling activities and in vitro cytotoxicity” (J Med Chem, 2001).

Trypanothione reductase, sequence (P28593 whole entry): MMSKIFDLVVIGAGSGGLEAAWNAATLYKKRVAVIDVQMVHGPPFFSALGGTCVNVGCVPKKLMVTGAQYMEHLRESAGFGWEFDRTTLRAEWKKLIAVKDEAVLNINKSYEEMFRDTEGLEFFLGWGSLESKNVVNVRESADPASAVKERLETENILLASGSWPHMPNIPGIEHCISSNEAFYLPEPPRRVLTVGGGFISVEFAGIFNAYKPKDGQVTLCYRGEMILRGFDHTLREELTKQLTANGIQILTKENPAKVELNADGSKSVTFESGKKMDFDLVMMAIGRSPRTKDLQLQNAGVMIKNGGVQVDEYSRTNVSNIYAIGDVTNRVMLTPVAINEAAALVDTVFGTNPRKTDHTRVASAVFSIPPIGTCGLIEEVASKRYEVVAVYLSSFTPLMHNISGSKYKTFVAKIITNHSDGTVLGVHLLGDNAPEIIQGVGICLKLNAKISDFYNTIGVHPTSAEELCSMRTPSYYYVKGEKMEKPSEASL

As for `CC1=C(NCCCNCCCCNCCCN)C(=O)c2c(O)cccc2C1=O`, in the data set with Trypanosoma brucei [1], the pEC50 was < 4.52. Besides, the negative-log IC50 (pIC50) on Trypanothione reductase is 4.55. The Toxic dose in data set [2] was found to be 1 µM.
Take `CN1CCN(C(=O)CCCCC2=C(CCCCC(=O)N3CCN(C)CC3)C(=O)c3c(O)cccc3C2=O)CC1`: the Toxic dose amounted to 3 µM in data set [3] and 10 µM in [2]. Further, the pEC50 in the data set on Trypanosoma brucei [1] was < 4.25. Moreover, the pIC50 at Trypanothione reductase is 5.23.
As for `CC1=C(NCCCCN)C(=O)c2ccccc2C1=O`, in the data set on Trypanosoma brucei [1], the pEC50 was < 4.90. For the same compound, the negative logarithm of the IC50 (pIC50) at Trypanothione reductase was < 4.24. The compound further returned a Toxic dose in [2] of 3 µM.
In the case of `CN1CCN(C(=O)CCCCCC2=C(CCCCCC(=O)N3CCN(C)CC3)C(=O)c3c(O)cccc3C2=O)CC1`, the Toxic dose in data set [3] and in [2] was 3 µM each time. Moreover, the pEC50 in the data set with Trypanosoma brucei [1] was 4.88. For the same compound, the pIC50 on Trypanothione reductase was 5.54.
`CC1=C(NCCCN2CCN(CCCN)CC2)C(=O)c2c(O)cccc2C1=O`: the Toxic dose was found to be 30 µM in data set [3] and 3 µM in data set [2]. In addition, the pEC50 in the data set with Trypanosoma brucei [1] was < 5.52. Further, the pIC50 on Trypanothione reductase was 4.41.
For the compound `CC1=CC(=O)c2ccccc2C1=O` [MENADIONE], the Toxic dose in [3] worked out at 30 µM; in data set [2], 10 µM.
With `CC1=C(CCC(=O)NCCCN2CCN(CCCNC(=O)CCC3=C(C)C(=O)c4cccc(O)c4C3=O)CC2)C(=O)c2c(O)cccc2C1=O`, the negative logarithm of the IC50 (pIC50) on Trypanothione reductase is 5.59. Further, the pEC50 in the data set with Trypanosoma cruzi is 4.36; with Trypanosoma brucei [4] it was 4.52.
In the case of `CC1=C(NCCCNCCCN)C(=O)c2c(O)cccc2C1=O`, the pEC50 in the data set on Trypanosoma brucei [1] was < 4.90. Moreover, the pIC50 on Trypanothione reductase is 4.24. For the same compound, in data set [2], the Toxic dose was 1 µM.
As for `CC1=CC(=O)c2c(O)cccc2C1=O` [PLUMBAGIN], the Toxic dose in data set [5] stood at 10 µM; in data set [6], 3 µM. Besides, in the data set on Trypanosoma brucei [1], the pEC50 was 5.82.
As for `CC1=C(NCCCNCCC/N=C2/C(=O)c3ccccc3C(O)=C2C)C(=O)c2ccccc2C1=O`, the pEC50 with Trypanosoma brucei [1] is < 4.90. Further, the negative-log IC50 (pIC50) at Trypanothione reductase was 5.05. The compound also displayed a Toxic dose in data set [2] of 10 µM.
The like results for `CC1=C(NCCCN2CCN(CCCNC3=C(C)C(=O)c4ccccc4C3=O)CC2)C(=O)c2ccccc2C1=O` were, in that order, < 4.90, 5.00 and 30 µM.
As to `CC1=C(NCCCNCCCCNCCCN)C(=O)c2ccccc2C1=O`, the Toxic dose in data set [3] was found to be 30 µM; in data set [2], 1 µM. Moreover, the pEC50 in the data set with Trypanosoma brucei [1] is 4.52. Moreover, the pIC50 on Trypanothione reductase was 4.55.
Take `CC1=C(CCC(=O)NCCCN2CCN(C)CC2)C(=O)c2c(O)cccc2C1=O`: the pEC50 in the data set with Trypanosoma brucei [1] was < 5.00. Besides, the pIC50 at Trypanothione reductase was 4.80. In addition, in data set [2], the Toxic dose came to 10 µM.
In the case of `CC1=C(CCCCNC(=O)OC(C)(C)C)C(=O)c2ccccc2C1=O`, the pEC50 in the data set with Trypanosoma brucei [1] is < 5.52; with Trypanosoma cruzi it was 4.98. Further, the pIC50 at Trypanothione reductase is < 4.60.
On the same counts, the results for `CC1=C(CCC(=O)NCCCNCCCNC(=O)CCC2=C(C)C(=O)c3ccccc3C2=O)C(=O)c2ccccc2C1=O` are 5.35, 4.33 and 5.30.
The like results for `CC1=C(N2CCN(CCCN(C)C)CC2)C(=O)c2ccccc2C1=O` were, in that order, < 4.90, < 4.90 and < 4.24.
Turning to `CC1=C(CCC(=O)NCCCCNCCCNC(=O)CCC2=C(C)C(=O)c3cccc(O)c3C2=O)C(=O)c2c(O)cccc2C1=O`, the pEC50 in the data set on Trypanosoma brucei [1] was 4.86; in the data set on Trypanosoma cruzi it was 4.34. Besides, at Trypanothione reductase, the pIC50 was 5.54.
`CC1=C(O)c2cccc(O)c2C(=O)/C1=N\CCCN1CCN(C)CC1`: the pEC50 in the data set with Trypanosoma brucei [1] is < 4.90. Further, the negative logarithm of the IC50 (pIC50) on Trypanothione reductase was < 4.24. In addition, the values for the Toxic dose in data set [7] and in [8] were 30 µM and 10 µM, respectively.
In the case of `CC1=C(CCC(=O)O)C(=O)c2c(O)cccc2C1=O`, the pEC50 is < 4.96 in the data set on Trypanosoma brucei [1] and 4.34 in the data set on Trypanosoma cruzi. Besides, the pIC50 at Trypanothione reductase was < 4.30.
For `CC1=C(NCCCNCCCCNCCCNC2=C(C)C(=O)c3ccccc3C2=O)C(=O)c2ccccc2C1=O`, the values for the Toxic dose in [3] and in data set [2] were 30 µM and 1 µM, respectively. For the same compound, the pEC50 in the data set with Trypanosoma brucei [1] was < 6.00. Moreover, the negative-log IC50 (pIC50) at Trypanothione reductase was 5.19.
With `CC1=C(CCCNC(=O)OC(C)(C)C)C(=O)c2c(O)cccc2C1=O`, the pEC50 with Trypanosoma brucei [1] is 6.22; with Trypanosoma cruzi it was 5.43. Further, on Trypanothione reductase, the pIC50 was < 4.60.
Consider `CN1CCN(CCCNC(=O)CCCCCC2=C(CCCCCC(=O)NCCCN3CCN(C)CC3)C(=O)c3c(O)cccc3C2=O)CC1`, for which the Toxic dose was 10 µM in [3] and 30 µM in [2]. Further, the pEC50 in the data set with Trypanosoma brucei [1] is 5.00. For the same compound, the pIC50 on Trypanothione reductase was 6.10.
`CC1=C(CCCCC(=O)NCCCN2CCN(CCCNC(=O)CCCCC3=C(C)C(=O)c4ccccc4C3=O)CC2)C(=O)c2ccccc2C1=O`: the pEC50 is 5.14 with Trypanosoma brucei [1] and 4.59 in the data set on Trypanosoma cruzi. Further, the pIC50 at Trypanothione reductase is 5.95.
On the same counts, the results for `CC1=C(CCCC(=O)NCCCNCCCNC(=O)CCCC2=C(C)C(=O)c3cccc(O)c3C2=O)C(=O)c2c(O)cccc2C1=O` are < 5.34, 4.33 and 5.70.
On the same counts, the results for `CC1=C(NCCCC/N=C2/C(=O)c3ccccc3C(O)=C2C)C(=O)c2ccccc2C1=O` are < 4.90, < 4.90 and < 4.24.
The like results for `CN1CCN(C(=O)CCCC2=C(CCCC(=O)N3CCN(C)CC3)C(=O)c3c(O)cccc3C2=O)CC1` were, in that order, 4.50, < 4.32 and 4.76.
Take `CC1=C(CCCCCC(=O)O)C(=O)c2c(O)cccc2C1=O`: the pEC50 with Trypanosoma brucei [1] was < 5.48; with Trypanosoma cruzi it was 4.49. Further, on Trypanothione reductase, the negative-log IC50 (pIC50) was < 4.30.
On the same counts, the results for `CC1=C(CCC(=O)O)C(=O)c2ccccc2C1=O` are < 4.52, < 4.52 and < 4.30.
Take `CC1=C(CCCCCC(=O)NCCCCNCCCNC(=O)CCCCCC2=C(C)C(=O)c3cccc(O)c3C2=O)C(=O)c2c(O)cccc2C1=O`: the pEC50 in the data set on Trypanosoma brucei [1] was 6.52; with Trypanosoma cruzi it was 4.61. Also, the negative logarithm of the IC50 (pIC50) on Trypanothione reductase was 5.80.
On to `CN1CCN(CCCNC(=O)CCCC2=C(CCCC(=O)NCCCN3CCN(C)CC3)C(=O)c3c(O)cccc3C2=O)CC1`, for which the figures for the pEC50 in the data set with Trypanosoma brucei [1] and in the data set on Trypanosoma cruzi were 3.59 and 4.23, respectively. In addition, at Trypanothione reductase, the negative-log IC50 (pIC50) is 4.96.
`CC1=C(CCC(=O)NCCCN2CCN(C)CC2)C(=O)c2ccccc2C1=O`: the pEC50 with Trypanosoma brucei [1] was < 5.00. Also, the pIC50 on Trypanothione reductase was 4.42. The Toxic dose in data set [2] came out at 30 µM.

A word on the pIC50: it is the IC50 on a negative log10 scale, so that one unit is a factor of ten.
